HCV core dimer – blocks dimerization of HCV core protein | TR-FRET GST/Flag-core106 dimerization, 1536-well | inhibition, % at 5 µM | 300,000 compounds, 0.33% hits | AID 1899;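 active means inhibition above the mean of all tested compounds plus 3 SD, set per screening campaign, cut at about 45% in these data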
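Assay system: Tagged HCV core106 pair (GST and Flag) | Buffer or medium: KF-containing HEPES buffer, pH 7.45, DTT, CHAPS, BSA | Also added: Eu donor and XL665 acceptor anti-tag antibodies | Dosing: One concentration, 5 µM, in 0.5% DMSO | Timing: 4 h at 22.5 °C | Technique: TR-FRET 671 and 617 nm emission | Repeats: Singlicate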
PP1 counter – blocks human PP1-alpha phosphatase, a PP5 counter-screen; P62136; purified PP1alpha, OMFP fluorescence; inhibition, % at 6.7 µM; 320,000 compounds, 0.9% hits; AID 2235;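 active means inhibition above the mean inhibition of all tested compounds plus 3 SD, computed separately for each screening campaign, cut at about 15% in these data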
Target sequence (P62136 whole entry, looked up): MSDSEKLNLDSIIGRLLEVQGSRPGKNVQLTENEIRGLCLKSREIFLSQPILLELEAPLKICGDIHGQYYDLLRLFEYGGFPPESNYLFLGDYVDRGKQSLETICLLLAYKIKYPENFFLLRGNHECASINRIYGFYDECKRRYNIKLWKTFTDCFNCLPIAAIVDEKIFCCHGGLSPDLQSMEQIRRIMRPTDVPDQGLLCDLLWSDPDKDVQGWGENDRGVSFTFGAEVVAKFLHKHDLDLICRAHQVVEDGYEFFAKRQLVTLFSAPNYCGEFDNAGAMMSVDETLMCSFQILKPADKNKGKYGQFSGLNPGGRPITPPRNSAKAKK
CTSL1 counter – blocks F. hepatica cathepsin L1 in PFM18AAP counter-screen; 300,000 compounds, 0.49% hits; inhibition, % at 5.96 µM; recombinant F. hepatica cathepsin L1, Z-Leu-Arg-MCA fluorescence;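 active means inhibition above the mean of all tested compounds plus 3 SD, set per screening campaign, cut at about 17% in these data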;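 further: 0% = plate median of test compound wells and 100% = 1 µM Z-Phe-Ala-diazomethylketone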
Myeloid diff 2 – compounds promoting myeloid differentiation; ER-HoxA9 myeloid progenitors, lysozyme-GFP differentiation, flow cytometry; calls only at 10 µM; 360,000 compounds, 1% hits; AID 624256;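 active means normalized GFP-positive differentiation at or above the plate's own cutoff, the solvent-only control mean plus 3 SD; inconclusive means no clear call, values can overlap the other calls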;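 further: cells exposed to compound for four days before flow analysis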
NadD inh – NadD (S. aureus) enzyme inhibition; purified NadD enzyme, colorimetric absorbance read-out; inhibition, % at 20 µM; 360,000 compounds, 0.78% hits; in the data active means inhibition above about 26%
PP5 primary – PP5 (human) phosphatase inhibition | P53041 | purified PP5c, OMFP substrate fluorescence | inhibition, % at 6.7 µM | 320,000 compounds, 0.18% hits | AID 1987;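 active means inhibition above the campaign's mean inhibition across all tested compounds plus 3 SD, cut at about 9.5% in these data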;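 further: 0% = DMSO only and 100% = 100 µM cantharidin control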
PP1 inh confirm – confirmation of human PP1 phosphatase inhibitors; shares compounds with PP1 counter; purified PP1alpha, OMFP substrate fluorescence; inhibition, % at 6.7 µM; 1,900 compounds, 52% hits;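 active means mean PP1 inhibition above a set limit taken from the earlier primary screen, cut at about 15% in these data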
PP5 inh counter – PP5 phosphatase inhibition, counter-screen for PP1 inhibitors; inhibition, % at 6.7 µM; shares compounds with PP1 counter; 1,900 compounds, 4% hits; purified PP5c, OMFP fluorescence;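 active means mean PP5 inhibition over triplicate wells above about 9.5% taken from the earlier PP1 screen, limit read from the data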
* marks the source's active call; other numbers are inactive results; i = inactive; u = inconclusive; x = no result given; + = active, no number. Compounds with a hit are over-represented: about 3.1% of the library has one in this group of screens.

SMILES | HCV core dimer | PP1 counter | CTSL1 counter | Myeloid diff 2 | NadD inh | PP5 primary | PP1 inh confirm | PP5 inh counter
Cc1cccc2nc3ccccc3cc12 | -2 | -7 | 0 | i | -5 | 0 | x | x
O=C(CC[C@H]1O[C@@H](n2ccc(=O)[nH]c2=O)[C@H](O)[C@@H]1O)NCC(c1ccccc1)c1ccccc1 | x | x | x | i | -3 | x | x | x
CCc1nnc(NC(=O)c2ccc(S(=O)(=O)N3CCCc4ccccc43)cc2)o1 | 11 | 35* | 4 | i | 11 | 1 | 28* | 2
Oc1c(I)cc(Cl)c2cccnc12 | -1 | 19* | -3 | i | 8 | 2 | 12 | 5
N#Cc1c(SCC(=O)Nc2nc3ccccc3s2)sc2c(O)cc(=O)[nH]c12 | x | 19* | x | i | 18 | 1 | 1 | -3
C#CCOCCOCCOCCNc1nc(N2CCN(C(=O)CCCCCCCCCCNC(=O)[C@@H](CCSC)n3cc(CCO)nn3)CC2)nc(N2CCN(C(=O)CCCCCCCCCCNC(=O)[C@H](CCCN=C(N)N)n3cc(C[C@@H](C)CC)nn3)CC2)n1 | 7 | 49* | 4 | i | 71* | 4 | 39* | 4
COc1ccc(OC)c(Nc2nc(-c3cccs3)cs2)c1 | -14 | -2 | -2 | i | -1 | 4 | x | x
Cc1nc(SC(C(N)=O)c2ccccc2)c(C#N)c(C)c1C (stereo not given) | 4 | -6 | 5 | i | 0 | 1 | x | x
N#Cc1ccc(-c2ccco2)nc1SCC(=O)c1ccc(Cl)cc1 | 8 | 26* | 5 | + | -1 | 1 | 7 | -3
NS(=O)(=O)c1ccc(CCNC(=O)c2ccc(Cl)c(S(=O)(=O)NCc3ccco3)c2)cc1 | x | x | x | i | -3 | x | x | x
Nc1[nH]nc2nc(N3CCCC3)nc(-c3ccccc3)c12 | -2 | -2 | 4 | i | 2 | 0 | x | x
CCOC(=O)CSc1ccc2ccccc2n1 | 4 | -6 | -4 | i | -1 | 1 | x | x
Cc1nc(S/C(=C/c2ccc(-c3ccc(Cl)cc3)o2)C(=O)O)n[nH]1 | -2 | 11 | 7 | i | 14 | 1 | x | x
N=c1n(CCN2CCCCC2)c2ccccc2n1CC(=O)c1ccc(Cl)c(Cl)c1 | -6 | 27* | 8 | i | -3 | -1 | -18 | 0
CCN(CC)C(=O)C1=C(C)N(Cc2ccc(C(C)(C)C)cc2)C(=O)C(CC(=O)NC2CCCC2)C1 (stereo not given) | x | x | x | i | -1 | x | x | x
Cc1cc(NC(=O)Cc2cccs2)no1 | 28 | 28* | -8 | i | 24 | 2 | 0 | -5
O=C(NNC(=O)c1cc2cc3ccccc3nc2s1)c1ccc(F)cc1 | 18 | 24* | 1 | i | 7 | 4 | 7 | -6
C#CCOCCOCCOCCNc1nc(N2CCN(C(=O)CCCCCCCCCCNC(=O)[C@@H](CCSC)n3cc(CCO)nn3)CC2)nc(N2CCN(C(=O)CCCCCCCCCCNC(=O)[C@H](CO)n3cc(CCCCCN)nn3)CC2)n1 | 6 | 49* | -5 | i | 23 | 2 | 49* | 0
O=C1NC[C@H](CCCCN2CCN(CCc3ccccc3)C(=O)C2=O)N(Cc2ccccc2)C1=O | x | x | x | i | 6 | x | x | x
Cc1cccc(C)c1Nc1c(-c2ccccn2)nc2ccccn12 | -6 | 28* | 11 | i | 2 | 2 | 5 | 0
CC(=O)C1=C(O)C(=O)N(c2ccc(Br)cc2)C1c1ccc(Cl)cc1 (stereo not given) | 9 | 28* | 2 | i | 8 | -2 | 21* | -1
O=C(SCc1c(O)c2ccccc2oc1=O)c1ccccc1 | x | x | x | i | 2 | x | x | x
CCn1c(=O)c(C(=O)NNC(=O)c2ccccc2Br)c(O)c2ccccc21 | -9 | 22* | -2 | i | 6 | -1 | 12 | -4
CCN(C(=O)CSc1nc2ccccc2[nH]1)C1CCS(=O)(=O)C1 (stereo not given) | x | x | x | i | -2 | x | x | x
COc1ccc(/C=N/NC(=O)c2cccc([N+](=O)[O-])c2)cc1OC | 1 | -4 | 0 | i | 1 | 2 | x | x
SMILES | HCV core dimer | PP1 counter | CTSL1 counter | Myeloid diff 2 | NadD inh | PP5 primary | PP1 inh confirm | PP5 inh counter
CC(C)(C)NC(=O)CN1CCCN(C(=O)c2cccc(S(=O)(=O)N3CCc4ccccc43)c2)CC1 | x | -4 | x | i | -3 | 4 | x | x
COc1ccccc1CCC(=O)OCC(=O)c1c(N)n(CC(C)C)c(=O)n(C)c1=O | -4 | 83* | 1 | i | -1 | 3 | -5 | 0
O=C(N/N=C/c1ccc(O)c2ncccc12)c1cccc(Br)c1 | -6 | 21* | 4 | u | 15 | -1 | 18* | 1
CN(CC1CCCO1)S(=O)(=O)c1ccc(C(=O)Nc2nc3cc4c(cc3s2)OCO4)cc1 (stereo not given) | -1 | 23* | 1 | i | 0 | 4 | 26* | -4
COc1ccccc1C/C(N)=N/OC(=O)COc1cccc2ccccc12 | -3 | 1 | 0 | i | -2 | 3 | x | x
C/C(=N\NC(=O)c1nnn(-c2nonc2N)c1CN(C)c1ccccc1)c1ccccn1 | 12 | 19* | 1 | u | 7 | 3 | 30* | 2
O=C(Nc1ccccc1C(=O)Nc1ccncc1)c1cccc([N+](=O)[O-])c1 | -16 | -2 | 2 | i | 2 | -1 | x | x
Nc1c(C(=O)c2ccc(Br)cc2)oc2ccccc12 | -4 | 18* | 3 | i | -3 | 3 | -4 | -3
COc1cc(/C=C(/C#N)c2ccccc2)ccc1Oc1ccc([N+](=O)[O-])cn1 | 2 | 2 | 2 | i | -3 | 0 | x | x
CCC(C)Sc1cccc(-c2nc3ccc(Cl)cn3c2NCc2ccccc2)c1 (stereo not given) | -4 | 19* | -3 | i | 31* | 5 | 5 | 3
CCOc1cc(/C=C/C(=O)OCC(=O)NCC2CCCO2)cc(Cl)c1OC (stereo not given) | x | x | x | i | -5 | x | x | x
O=C(Nc1ccc(N2CCN(C(=O)c3ccco3)CC2)cc1)c1ccc(Br)cc1 | 20 | 21* | -3 | i | 6 | 1 | 39* | -2
Cc1c(C(=O)N2CCN(S(=O)(=O)c3ccc(F)cc3)CC2)oc2ccccc12 | -2 | -3 | -4 | i | -4 | 4 | x | x
C=CCn1c(C)c(C(C)=O)c(N2CCCC2)nc1=S | -6 | 0 | 7 | i | 0 | 0 | x | x
CCc1ccc(NC(=O)C2C3CCC(O3)C2C(=O)O)cc1 (stereo not given) | -9 | 74* | -7 | i | -4 | 80* | 18* | 38*
CCOc1ccccc1NC(=O)COC(=O)c1ccc2ccccc2n1 | x | 1 | x | i | -3 | 2 | x | x
CC(=O)Cc1nsc(NC(=O)c2ccc(-c3cccc(Cl)c3)o2)n1 | -4 | 29* | 2 | i | -11 | 3 | 0 | -2
Cc1cc2nc3ccc(N(C)C)cc3nc2cc1N | -11 | 1 | -2 | i | 14 | 1 | x | x
